The values that follow come from ChEMBL document CHEMBL1154130, “Synthesis and biological activities of thio-avarol derivatives” (J Nat Prod, 2008).

The subject of one series is Artemia salina. The series can be described thus: Toxicity against Artemia salina after 24 hrs. It is filed as organism-based. The following applies: in vivo. The gist of the method:
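Freshly hatched Artemia salina larvae (10 per test) in 5 mL artificial seawater; compounds dissolved in DMSO, tested at final 100, 10 and 1 ppm, in triplicate. Surviving shrimps counted after 24 h; LD50 with 95% confidence intervals by Finney probit analysis, reported in ppm.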

The next series deals with Saccharomyces cerevisiae. The series can be described thus: Antimicrobial activity against Saccharomyces cerevisiae DMS 70449 after 48 hrs by serial dilution method. It is filed as functional.
The target in series [1] is Acetylcholinesterase (Homo sapiens) (UniProt P22303).
Acetylcholinesterase (Homo sapiens), sequence (P22303 whole entry): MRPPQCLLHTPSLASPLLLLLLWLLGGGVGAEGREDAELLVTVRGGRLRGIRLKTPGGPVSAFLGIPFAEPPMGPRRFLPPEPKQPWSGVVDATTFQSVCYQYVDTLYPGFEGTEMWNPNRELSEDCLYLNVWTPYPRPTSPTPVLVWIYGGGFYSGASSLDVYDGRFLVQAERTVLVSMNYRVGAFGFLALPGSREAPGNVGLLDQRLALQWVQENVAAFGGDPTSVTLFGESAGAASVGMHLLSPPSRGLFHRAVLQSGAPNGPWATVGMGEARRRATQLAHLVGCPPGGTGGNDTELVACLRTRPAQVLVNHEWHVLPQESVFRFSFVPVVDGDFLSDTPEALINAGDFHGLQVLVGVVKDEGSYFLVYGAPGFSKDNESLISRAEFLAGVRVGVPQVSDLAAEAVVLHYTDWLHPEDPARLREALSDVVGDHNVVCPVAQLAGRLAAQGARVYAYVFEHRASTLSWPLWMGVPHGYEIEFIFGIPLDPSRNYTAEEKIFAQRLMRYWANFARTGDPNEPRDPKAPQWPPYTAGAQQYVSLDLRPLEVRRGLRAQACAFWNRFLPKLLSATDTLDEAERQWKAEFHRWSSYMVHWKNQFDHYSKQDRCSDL
A further series has as its system Micrococcus luteus. The series can be described thus: Antimicrobial activity against Micrococcus luteus DMS 348 after 48 hrs by serial dilution method. Format: functional. The gist of the method: (§1)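 Bacteria grown as liquid cultures in nutrient broth at 37 °C. […] Growth was scored after 48 h of incubation.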
The test system of series [2] is Radical scavenging activity. The series can be described thus: Antioxidant activity assessed as DPPH radical scavenging activity. It is filed as functional. The gist of the method:
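Compounds were tested in MeOH at 5, 10, 20, 50 and 100 µM with DPPH at 0.1 mM final. Absorbance at 517 nm was read after 30 min. Percent radical inhibition was plotted to give the IC50, the concentration scavenging 50% of DPPH. Trolox was the positive control.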
For orientation: Loss of DPPH colour is used to gauge radical scavenging.

Another series concerns Bacillus spizizenii. The series can be described thus: Antimicrobial activity against Bacillus subtilis subsp. spizizenii DMS 347 after 48 hrs by serial dilution method. Format: functional. The gist of the method: as §1
In a further series the test system is Escherichia coli. The series can be described thus: Antimicrobial activity against Escherichia coli DSM 498 after 48 hrs by serial dilution method. It is filed as functional, organism-based. In outline: as §1

In brackets after ≈: the same amount, converted by molar mass. Activity calls are given as the source filed them. The rule behind the calls is not given here.

A word on the LC50: it is the concentration that kills 50% of the test population. What is called IC50 is the concentration that inhibits the measured activity by half. As to `CC1=CCC[C@H]2[C@](C)(CC3=CC(=O)C(S[C@H]4CC[C@@]5(C)C(=CC[C@H]6[C@@H]7CC[C@H]([C@H](C)CCCC(C)C)[C@@]7(C)CC[C@@H]65)C4)=CC3=O)[C@@H](C)CC[C@]12C`, the median lethal concentration (LC50) result with Artemia salina is on record as “Not Active”. The MIC result in the series with Saccharomyces cerevisiae, with Micrococcus luteus and in the series with Bacillus spizizenii was “inactive” throughout. The same molecule returned an MIC in series [1] of over 10 µg. Also, the IC50 entry in series [2] is recorded as “Not Active”. Further, the result in the series with Escherichia coli was inactive.

On to `CC1=CCC[C@H]2[C@](C)(Cc3cc(O)cc(Sc4nc5ccccc5s4)c3O)[C@@H](C)CC[C@]12C`, for which the LC50 result in the series with Artemia salina is “Not Active”. For the same molecule, the MIC was found to be 100 µg/mL (≈ 208 µM) in the series on Saccharomyces cerevisiae (DMS 70449, 48 h); 10 µg in series [1]; 0.01 µg/mL (≈ 0.0208 µM) against Micrococcus luteus (DMS 348, 48 h). In series [2] (read-out: IC50), the IC50 came to 29.5 µM. In addition, the MIC result with Bacillus spizizenii was “inactive”. For the same molecule, the result in the series on Escherichia coli was inactive.

In the series on Saccharomyces cerevisiae, NYSTATIN returned an MIC of 100 µg/mL.

With `CC1=CCC[C@H]2[C@](C)(Cc3cc(O)c(Sc4nc5ccccc5s4)cc3O)[C@@H](C)CC[C@]12C`, in the series on Artemia salina, the LC50 result is “Not Active”. Moreover, the MIC result in the series on Saccharomyces cerevisiae, in the series with Micrococcus luteus and in the series on Bacillus spizizenii was “inactive” in each case. Moreover, the MIC in series [1] is over 10 µg. Besides, the IC50 in series [2] (read-out: IC50) turned out to be 31.2 µM. Moreover, the outcome in the series on Escherichia coli was inactive.

For the molecule `Cc1c(C)c2c(c(C)c1O)CCC(C)(C(=O)O)O2` (stereo unspecified) [TROLOX], the IC50 in series [2] (read-out: IC50) was 25.8 µM.

As to GENTAMICIN, the MIC was found to be 10 µg/mL in the series with Micrococcus luteus and 1 µg/mL in the series with Bacillus spizizenii.

For the molecule `CC1=CCC[C@H]2[C@](C)(CC3=CC(O)C(S[C@H]4CC[C@@]5(C)C(=CC[C@H]6[C@@H]7CC[C@H]([C@H](C)CCCC(C)C)[C@@]7(C)CC[C@@H]65)C4)=CC3O)[C@@H](C)CC[C@]12C` (stereo partly specified), the LC50 result with Artemia salina is “Not Active”. Besides, the IC50 in series [2] (read-out: IC50) was 71.4 µM.

For `CC1=CCC[C@H]2[C@](C)(Cc3cc(O)ccc3O)[C@@H](C)CC[C@]12C` [AVAROL], in the series with Artemia salina, the LC50 was 0.18 ppm. Moreover, the MIC result in the series with Saccharomyces cerevisiae is “inactive”. Also, the MIC in series [1] was 10 µg; against Micrococcus luteus (DMS 348, 48 h), 10 µg/mL (≈ 31.8 µM); against Bacillus spizizenii (DMS 347, 48 h) it was 25 µg/mL (≈ 79.5 µM). Moreover, the IC50 in series [2] (read-out: IC50) came out at 18 µM. Moreover, the result in the series with Escherichia coli was inactive.

In the series on Artemia salina, `CC1=CCC[C@H]2[C@](C)(Cc3cc(O)cc(Sc4cccc(C(=O)O)c4)c3O)[C@@H](C)CC[C@]12C` yielded an LC50 of 14.73 ppm. The MIC result in the series with Saccharomyces cerevisiae was “inactive”. For the same molecule, the MIC in series [1] was found to be 1 µg; in the series on Micrococcus luteus (DMS 348, 48 h), 10 µg/mL (≈ 21.4 µM); against Bacillus spizizenii (DMS 347, 48 h), 10 µg/mL (≈ 21.4 µM). Besides, in series [2] (read-out: IC50), the IC50 was 31.8 µM. In addition, the result in the series on Escherichia coli was inactive.

For `CC1=CCC[C@H]2[C@](C)(CC3=CC(O)C(S[C@H]4CC[C@@]5(C)C(=CC[C@H]6[C@@H]7CC[C@H]([C@H](C)CCCC(C)C)[C@@]7(C)CC[C@@H]65)C4)=C(S[C@H]4CC[C@@]5(C)C(=CC[C@H]6[C@@H]7CC[C@H]([C@H](C)CCCC(C)C)[C@@]7(C)CC[C@@H]65)C4)C3O)[C@@H](C)CC[C@]12C` (stereo partly specified), the LC50 result in the series with Artemia salina is given as “Not Active”. Besides, the MIC result in the series on Saccharomyces cerevisiae, with Micrococcus luteus and with Bacillus spizizenii was “inactive” each time. This molecule gave an MIC in series [1] of over 10 µg. Besides, the IC50 in series [2] (read-out: IC50) stood at 41.5 µM. Also, the result in the series on Escherichia coli was inactive.

In turn, `CC1=CCC[C@H]2[C@](C)(Cc3cc(O)cc(Sc4ccccc4CO)c3O)[C@@H](C)CC[C@]12C` registered an LC50 in the series on Artemia salina of over 50 ppm. Further, the MIC entry with Saccharomyces cerevisiae, in the series on Micrococcus luteus and with Bacillus spizizenii was “inactive” throughout. In series [1], this molecule displayed an MIC of 10 µg. The IC50 in series [2] (read-out: IC50) turned out to be 25.3 µM. Moreover, the result in the series with Escherichia coli was inactive.

Consider `CC1=CCC[C@H]2[C@](C)(Cc3cc(O)cc(SC(C)C(=O)O)c3O)[C@@H](C)CC[C@]12C` (stereo partly specified), for which the 50% lethal concentration (LC50) in the series on Artemia salina came to 27.25 ppm. Further, the MIC result in the series with Saccharomyces cerevisiae and in the series with Micrococcus luteus was “inactive” each time. Further, the MIC in series [1] turned out to be 1 µg; in the series with Bacillus spizizenii (DMS 347, 48 h) it was 10 µg/mL (≈ 23.9 µM). Moreover, the IC50 in series [2] (read-out: IC50) is 34.6 µM. In the series with Escherichia coli, the outcome was inactive.

In the series on Artemia salina, `CC1=CCC[C@H]2[C@](C)(Cc3cc(O)c(SC(C)C(=O)O)cc3O)[C@@H](C)CC[C@]12C` (stereo partly specified) returned an LC50 of over 50 ppm. For the same molecule, the MIC entry with Saccharomyces cerevisiae and in the series with Micrococcus luteus was “inactive” each time. Moreover, the MIC is 1 µg in series [1] and 10 µg/mL (≈ 23.9 µM) against Bacillus spizizenii (DMS 347, 48 h). Besides, the IC50 in series [2] (read-out: IC50) worked out at 35.3 µM. In addition, the outcome in the series on Escherichia coli was inactive.

With `CC1=CCC[C@H]2[C@](C)(CC3=CC(=O)C=CC3=O)[C@@H](C)CC[C@]12C` [AVARONE], the LC50 in the series with Artemia salina is reported as 0.14 ppm. The MIC result in the series on Saccharomyces cerevisiae is “inactive”. Moreover, the MIC in series [1] came to 1 µg; in the series on Micrococcus luteus (DMS 348, 48 h), 1 µg/mL (≈ 3.2 µM); in the series on Bacillus spizizenii (DMS 347, 48 h) it was 10 µg/mL (≈ 32 µM). For the same molecule, the IC50 in series [2] (read-out: IC50) was determined as 32.1 µM. In addition, the outcome in the series with Escherichia coli was inactive.
